Rows were chosen to be rich in hits. Some 2.1% of all compounds tested hit in one or more screens of this group.
MC4R barr agon = MC4R agonists recruiting beta-arrestin, primary screen, cell-based, luminescence, agonist arm of biased-ligand search | Melanocortin receptor 4 (Homo sapiens), P32245 | U2OS MC4R beta-arrestin complementation; percent of melanotan II response, DMSO zero | activation, % at 8.9 µM | actives 0.98% (n = 360,000) | AID 540308, 2011;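 active = activation above a per-plate cutoff, the mean activation of sample wells on that plate plus 3 SD, cut at about 8% in these data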
Target sequence (P32245 whole entry, looked up): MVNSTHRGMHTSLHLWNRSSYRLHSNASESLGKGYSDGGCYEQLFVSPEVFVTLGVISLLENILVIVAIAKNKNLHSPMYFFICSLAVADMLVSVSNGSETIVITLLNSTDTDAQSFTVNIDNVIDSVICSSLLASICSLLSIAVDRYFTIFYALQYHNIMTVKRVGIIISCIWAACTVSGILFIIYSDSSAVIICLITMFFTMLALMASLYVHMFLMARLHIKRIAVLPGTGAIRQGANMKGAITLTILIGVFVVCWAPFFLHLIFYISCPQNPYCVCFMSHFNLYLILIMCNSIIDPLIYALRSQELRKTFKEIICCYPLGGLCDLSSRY
CFTR F508del cor = F508del CFTR correction, initial screen, CFBE line, single point. actives 0.36% (n = 350,000). CFBE cells, YFP halide quenching; stimulated with forskolin plus potentiator P3; % fluorescence drop versus neutral controls. activity (quench increase), % at 7.58 µM;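 active = mean added fluorescence quench of at least 8% versus neutral control, with both replicates also reaching 8%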;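 also: cells transiently co-express mutant CFTR-F508del with the halide-sensitive YFP; corrector assay measuring rescue of mutant channel to the surface after 24 h compound exposure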
SMARCA2 act = SMARCA2 (BRM) function activators, primary screen, cell-based, luminescence, high throughput | activation, % at 9.1 µM | actives 1% (n = 370,000) | MG213 cells, MMTV-luciferase reporter, dexamethasone, overnight; in the data active = activation above about 7.8%
MC4R antagonist = MC4R antagonists of cAMP signaling, primary screen, cell-based, TR-FRET, antagonist arm of biased-ligand search; Melanocortin receptor 4 (Homo sapiens), P32245; MC4R-expressing cells, MTII-stimulated cAMP, LANCE TR-FRET; inhibition, % at 6.5 µM; actives 0.48% (n = 360,000);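 active = inhibition above its plate's cutoff, the mean of tested wells on that plate plus 3 SD, cut at about 29% in these data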
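Assay system: human MC4R-expressing U2OS cells; reagent: Melanotan II stimulation of cells; dosing: 6.5 µM single dose; timing: compound 30 min, challenge 1 h, detection 1 h; signal: TR-FRET cAMP assay; replicates: one well per compound, no replicates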
Numbers stand for hits; . = inactive; / = not tested or not shown.

SMILES	MC4R barr agon	CFTR F508del cor	SMARCA2 act	MC4R antagonist
Cc1cccc(N2CCN(C(=O)c3c(-c4ccccc4)noc3C)CC2)c1C	.	15	.	.
Cc1onc(-c2ccccc2Cl)c1C(=O)N1CCN(c2cccc(Cl)c2)CC1	.	8.1	.	.
COc1cc(NC(=O)c2ccccc2Cl)c(OC)cc1NC(=O)CN1CCCCC1	.	.	7.8	.
CCc1ccc2nc(N(CCCN(C)C)C(=O)c3ccc(S(=O)(=O)N(C)C4CCCCC4)cc3)sc2c1	13	.	.	.
Cc1ccc(N(NC(=O)C(O)(c2ccccc2)c2ccccc2)C(=O)CCl)cc1	10	/	.	.
COc1ccc2c3c(n(C)c2c1)[C@@H](CO)N(C(=O)C1CCCC1)CC31CCN(C(=O)CN(C)C)CC1	/	.	/	/
COC(=O)c1cc2c(=O)c3ccccc3oc2nc1/C=C/N(C)C	.	28	.	.
COc1cccc(N2CCN(C(=O)c3ccc(CS(=O)c4ccc(Cl)cc4)o3)CC2)c1 (configuration not stated)	.	8.4	.	.
Cn1cccc1C(=O)OCC(=O)NCc1ccc2c(c1)OCO2	.	37	.	.
COc1ccc(C2=CC3=C(Br)C(=O)C(C)(O)C(=O)C3=CO2)cc1 (configuration not stated)	.	/	/	35
O=C(NCN1C(=O)C2C3C=CC(C3)C2C1=O)Nc1ccccn1 (configuration not stated)	.	/	.	.
Cc1noc(C)c1NC(=O)Nc1ccc2c(c1)CC(=O)N([C@H](C)CO)C[C@H](C)[C@H](CN(C)S(C)(=O)=O)O2	/	.	/	/
COc1ccc(C(=O)OCC(=O)Nc2ccccc2)cc1[N+](=O)[O-]	.	.	.	.
Cc1ccc(Cl)c(OCC(=O)Nc2ccc3c(c2)OCCO3)c1	9.0	/	.	.
C=C1SC(Nc2c(C)cc(C)cc2C)=NC12CCCCC2	.	11	.	.
CC1=C(C(=O)Nc2ccccc2)C(c2ccc(C)cc2)N=C(Nc2nc3ccccc3o2)N1 (configuration not stated)	9.9	/	.	.
COC(=O)c1[nH]c2c(c1C)C(=O)CC(c1ccc(OC)c(OC)c1)C2 (configuration not stated)	.	.	.	.
Cc1ccnc(NC(=O)Nc2ccc3c(c2)N(C)C(=O)CS3)c1	9.1	/	.	.
O=[N+]([O-])c1cc(C(F)(F)F)ccc1Sc1ccccn1	8.6	/	.	.
O=C(CCN1C(=O)C2C3C=CC(C3)C2C1=O)Nc1ccccn1 (configuration not stated)	.	/	7.8	.
C[C@H](CO)N1C[C@H](C)[C@@H](CN(C)C(=O)Nc2cccc(C(F)(F)F)c2)OCc2cnnn2CCCC1=O	/	.	/	/
CC(=O)c1cc(NC(=O)c2cccc(C(F)(F)F)c2)c(=O)oc1C	.	11	.	.
C/C(=N/NC(=O)c1ccoc1C)c1cccc(NC(=O)C(F)(F)F)c1	/	/	.	/
CCS(=O)(=O)N1CC(=O)N2[C@H](CO)[C@@H](c3ccc(C#CCC(C)C)cc3)[C@@H]2C1	/	11	/	/
CCN(CC)S(=O)(=O)c1cc(NC(=O)C(C)N2CCc3ccccc32)ccc1C (configuration not stated)	.	.	.	.
SMILES	MC4R barr agon	CFTR F508del cor	SMARCA2 act	MC4R antagonist
Cc1cc(C(=O)OCC(=O)Nc2nc(-c3ccccc3)cs2)c(C)o1	8.5	/	.	.
Cc1ccccc1NC(=O)c1ccc(N/N=C/c2ccccc2O)c([N+](=O)[O-])c1	.	/	.	.
C=C1SC(Nc2c(C)cccc2C)=NC12CCCCC2	.	.	.	.
CO[C@@H]1CN(C)C(=O)c2cc(NC(=O)C3CCCC3)ccc2OC[C@@H](C)N(C(=O)c2ccccc2)C[C@H]1C	/	.	/	/
COc1ccc(-c2cc3ccccc3oc2=O)cc1NC(=S)NC(=O)c1ccc2c(c1)OCCO2	9.4	/	.	.
CCCC#Cc1ccc2c(c1)O[C@@H](CN(C)C(C)=O)[C@H](C)CN([C@H](C)CO)S2(=O)=O	/	.	/	/
O=C(C[C@@H]1CC[C@H]2[C@@H](COC[C@@H](O)CN2C(=O)c2ccc(F)cc2)O1)N1CCOCC1	/	.	/	/
O=C(Cc1cccc2ccccc12)N/N=C/c1ccc(F)cc1	14.8	/	.	.
Cc1ccc(OCCC(=O)NNC(=O)c2ccc(Br)cc2)cc1	.	8.6	.	.
O=C(Nc1ccc2c(c1)[C@@H]1C[C@H](CC(=O)N3CCOCC3)O[C@H](CO)[C@@H]1O2)C1CCC1	/	.	/	/
S=c1[nH]nc(-c2cccs2)n1/N=C/c1cn(-c2ccccc2)nc1-c1ccccc1	9.4	.	.	.
C[C@@H]1CN([C@H](C)CO)C(=O)c2cc(-c3cccnc3)cnc2O[C@@H]1CN(C)C	/	.	/	/
Cc1cc(C(C)(C)C)cc(C)c1S(=O)(=O)N1CC(=O)Nc2ccccc21	8.7	.	.	.
C[C@@H]1CN([C@H](C)CO)C(=O)c2cc(NC(=O)CCC(F)(F)F)ccc2O[C@@H](C)CCCCO[C@H]1CN(C)Cc1ccncc1	/	.	/	/
CCCCNC(=O)C[C@H]1C[C@@]2(C(=O)OC)C(=C[C@H](C3CCCC3)O[C@@H]2C)N(Cc2ccco2)C1=O	/	/	7.8	/
C[C@@H]1CCCCO[C@@H](CN(C)C(=O)Cc2ccccc2)[C@@H](C)CN([C@H](C)CO)C(=O)c2cc(NC(=O)c3ccncc3)ccc2O1	/	.	/	/
CC(=O)Nc1cc(-c2cccc(C(=O)NCCN(C)C)c2)cn2c(-c3ccc(C(C)=O)cc3)cnc12	.	.	.	.
CCCCCCCCCCS(=O)(=O)N/N=C/c1ccc(O)cc1	9.0	/	.	.
CCOc1ccccc1NC(=O)CSc1nnc2c(CC)c(C)nc(N)n12	.	/	7.9	.
Cc1ccc(Cc2c(-c3ccc(C)cc3)nc3c(C)cc(Br)cn23)cc1	/	10.8	.	/
COc1ccccc1C(=O)Nc1ccc(S(=O)(=O)Nc2cc(C)on2)cc1	.	/	.	.
CCOCCCn1c(=NC(=O)c2ccco2)c(C(=O)OCC)cc2c(=O)n3cccc(C)c3nc21	.	.	7.8	.
Cc1cc(OCCn2cc(/C(N)=N/O)c3ccccc32)ccc1Cl	8.8	/	.	.
CCCCCCCCCCCC1=C(O)C(=O)C=C(O)C1=O	16	/	/	.
COc1cccc(N2CCN(C(=O)c3ccc(CS(=O)c4ccc(C)cc4)o3)CC2)c1 (configuration not stated)	.	9.6	.	.
C[C@@H]1CCCCO[C@@H](CN(C)C(=O)Cc2ccccc2)[C@H](C)CN([C@H](C)CO)C(=O)c2cc(NS(=O)(=O)c3cn(C)cn3)ccc2O1	/	.	/	/
N=C1/C(=C/c2cccn2CCOc2ccccc2)C(=O)N=C2SC=C(c3ccccc3)N12	.	13	.	.
COc1ccc2nc(NC(=O)CSc3cn[nH]n3)sc2c1	.	.	.	.
N#Cc1ccc2c(=O)n(-c3ccccc3)sc2c1	.	.	.	.
